Screening results as filed in PubChem BioAssay.
NALP1 inh = NALP1 inhibition | actives 0.61% (n = 280,000) | AID 2071 | inhibition, % at 10 µM | S. cerevisiae NALP1/ASC/caspase-1 growth, X-gal OD620, 72 h; in the data active means inhibition mostly above about 24%, no sharp cut-off; inactive means mostly below about 32%
NALP3 yeast inh = NALP3 inhibition in yeast. Yeast reconstituted NLRP3/ASC/caspase-1, beta-gal luminescence, 24 h. inhibition, % at 10 µM. actives 0.39% (n = 330,000);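 active means inhibition of 50% or more; inactive means inhibition below 50%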;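 further: plate controls were induced DMSO wells for no effect and uninduced yeast grown without galactose for full effect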
PolyA inh = inhibitors of polyadenylation in S. cerevisiae. S. cerevisiae SKY197-pL101 polyadenylation reporter, beta-gal luminescence; efflux-impaired pdr1/pdr3 knockout yeast; score 100 = 6 SD above DMSO. activity score, % at 12 µM. actives 0.02% (n = 300,000);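 active means lowest replicate activity score at least 50, where 100 means six control SD above control mean; inconclusive means lowest score under 50 but half or more replicates reach 50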;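 further: yeast exposed to compound for 9 h at 30 °C; higher score means more reporter readthrough which indicates perturbed polyadenylation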
Calb FLC = affects C. albicans growth with fluconazole; growth inhibition, % (no concentration beside the values); C. albicans CaCi-2 + fluconazole, Alamar Blue growth, 48 h; actives 0.57% (n = 300,000);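 active means growth inhibition above about 58% in most replicates, limit read from the data, passing the limit was not always enough; inconclusive means exactly half the replicates above a set limit; inactive means most replicates below a set limit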;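 further: all wells also contain fluconazole at 8 µg/ml as a sub-toxic cotreatment; 0% = median of DMSO wells and 100% = median of geldanamycin control wells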
L major viab = Leishmania major promastigote growth inhibition. AID 1063. actives 9% (n = 200,000). inhibition, % at 10 µM. Leishmania major promastigotes, resazurin fluorescence viability; in the data active means inhibition above about 50%;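 further: promastigotes grown with compound for 44 hours at 28 °C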
T cruzi inh = T. cruzi replication inhibition. T. cruzi beta-gal in NIH3T3, luminescence, 90 h. inhibition, % (test concentration not listed). actives 1.4% (n = 300,000). AID 1885;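 active means mean inhibition across valid replicates above about 55%, limit read from the data; inconclusive means mean below that limit but half or more replicates reach it; inactive means mean below it, under half of replicates reach it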;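 further: signal also drops with host cell toxicity which is not excluded here; 0% = plate median of DMSO wells and 100% = zero luminescence signal; higher percent means less beta-gal luminescence so fewer parasites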
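Read-out: Parasite load inhibition, % | Test system: Mouse NIH/3T3 fibroblasts infected with β-gal-expressing T. cruzi Tulahuen C4 | Amount: 5,000 cells/well | Medium: DMEM, 2% fetal bovine serum | Signal: GalScreen β-gal luminescence, detergent lysis, 60 min | Timing: 3 h attach, ≥90 h co-culture | Also added: Tulahuen C4 trypomastigotes, 5000/well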
* = called active by the depositor; ? = inconclusive; / = no result given. Shown is part of a subset that was picked to be rich in hits.

SMILES	NALP1 inh	NALP3 yeast inh	PolyA inh	Calb FLC	L major viab	T cruzi inh
COc1cc(CNCc2cccnc2)ccc1OCC(=O)NC(C)(C)C	12	24	-6	-8	92*	-2
COc1cc(OC)c(C2=NOC(C(=O)N3CCCc4ccccc43)C2)cc1Cl (configuration not stated)	37*	7	1	-1	6	14
CCn1c(=O)n(-c2ccc(Cl)cc2)c(=O)c2c3c(sc21)COC(C)(C)C3	8	6	-5	12	4	16
CCOc1cc(/C=C2\CCC/C(=C\c3cc(Cl)c(O)c(OCC)c3)C2=O)cc(Cl)c1O	-3	14	-15	-8	93*	22
COc1cccc(CNn2cnnc2)c1OCc1ccc(F)cc1	9	-9	10	6	1	-3
O=C(COc1cccc2ccccc12)NNC(=O)c1cccs1	15	13	5	4	-10	-8
C[C@H]1CN([C@@H](C)CO)C(=O)c2cccc(NC(=O)C3CC3)c2O[C@H]1CN(C)C(=O)Nc1ccc2c(c1)OCO2	/	2	/	/	/	/
O=C(NC(=S)NCCCN1CCOCC1)c1ccc([N+](=O)[O-])cc1	47	10	-6	7	53*	-13
COc1ccc(CNC2CC(C)N(C)CC2C)cc1OC (configuration not stated)	0	6	13	0	/	8
CCCCN(C)C1CCN(C(=S)Nc2ccc(OC)cc2)CC1	8	13	10	-2	40	18
COc1cccc(N/C(SCc2cccc([N+](=O)[O-])c2)=C(/C#N)C(N)=O)c1	12	1	-24	-6	94*	67*
Cc1cc(C)nc(SCc2ccc(C(=O)N/N=C/c3ccc(C(=O)O)cc3)cc2)n1	-17	-9	-6	14	-3	-11
COc1ccccc1C(=O)NC(CCSC)C(=O)NCC(c1cccs1)N1CCOCC1 (configuration not stated)	/	14	5	1	/	7
COC(=O)c1cc(=O)n(-c2ccccc2)c(=Nc2ccccc2)s1	52	3	-5	-8	87*	16
O=C(Nc1ccc(C(=O)N2CCOCC2)cc1)c1cc(-c2cccnc2)nc2ccc(Cl)cc12	12	2	17	36	11	5
CCc1ccc(/C=C2/SC(N3CCOCC3)=NC2=O)cc1	-4	9	1	-4	/	2
O=C(c1cccc2ccccc12)N1CCC(N2CCN(c3ccccc3)CC2)CC1	8	-5	-7	?	95*	-2
S=c1[nH]nc(-c2ccncc2)n1/N=C/C(Cl)=C\c1ccccc1	-1	23	-13	7	53*	-21
C=CCn1c(C)cc(C(=O)COc2ccc(S(=O)(=O)N3CCCC3)cc2[N+](=O)[O-])c1C	12	11	5	-14	86*	10
COc1c(F)c(F)c(C(=O)Nc2ccccc2N2CCN(C(=O)C(C)C)CC2)c(F)c1F	5	-6	9	14	51*	7
O=C1C(NS(=O)(=O)c2cccs2)=C(N2CCN(c3cccc(C(F)(F)F)c3)CC2)C(=O)c2ccccc21	10	1	-4	20	62*	29
CCCn1nnnc1NC(=O)c1ccc2ccccc2c1	0	15	11	116*	-7	-27
CCOCCCNC(=O)/C(C#N)=C/c1ccc(Cl)c([N+](=O)[O-])c1	4	-3	-11	-1	100*	-3
NC(=O)N/N=C/c1ccccc1OC(=O)c1cc2ccccc2oc1=O	25	-6	5	10	/	-19
CC(C)C[C@@H](CN=[N+]=[N-])N1CCN(Cc2ccccc2)CCC1=O	14	18	-11	-5	/	-14
O=C(Nc1ccc(Cl)c([N+](=O)[O-])c1)c1cnccn1	17	4	-13	32	83*	-12
CCc1ccccc1N(CC(=O)N1CCCCCC1)S(C)(=O)=O	14	-1	13	-5	/	-9
